Laboratory results as given in ChEMBL document CHEMBL1157869, “Discovering some novel tetrahydroquinoline derivatives bearing the biologically active sulfonamide moiety as a new class of antitumor agents” (Eur J Med Chem, 2010).
Converted amounts (≈) assume the structure as drawn.

What was measured:
[1] = Antitumor activity against mouse EAC cells assessed as non viable cells at 100 ug/mL after 2 hrs by trypan blue exclusion test; format: functional, Ehrlich
How it was run: (§1)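 Cells came from the ascitic fluid of preinoculated female Swiss albino mice and were suspended in medium with glutamine, fetal calf serum and antibiotics. Compound from DMSO dilutions was added as 0.1 mL, equal to the stated µg level, to medium plus 0.1 mL cell suspension (2 × 10^6). After 2 h at 37 °C, the percentage of non-viable cells was counted by trypan blue exclusion.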

[2] = Antitumor activity against mouse EAC cells assessed as non viable cells at 50 ug/mL after 2 hrs by trypan blue exclusion test; format: functional, Ehrlich; how it was run: as §1
[3] = Antitumor activity against mouse EAC cells assessed as non viable cells at 25 ug/mL after 2 hrs by trypan blue exclusion test; format: functional, Ehrlich; how it was run: as §1
[4] = Antitumor activity against mouse EAC cells assessed as non viable cells at 10 ug/mL after 2 hrs by trypan blue exclusion test; format: functional, Ehrlich; how it was run: as §1
[5] = Antitumor activity against mouse EAC cells assessed as non viable cells after 2 hrs by trypan blue exclusion test; format: functional, cell-based; conditions: Ehrlich
How it was run: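 EAC cells were aspirated from the ascitic fluid of preinoculated female Swiss albino mice and suspended in medium containing glutamine, fetal calf serum, streptomycin and penicillin. Tubes received compound from DMSO dilutions (0.1 mL, corresponding to 100, 50, 25 or 10 µg) plus 0.1 mL cells and were held at 37 °C for 2 h. Non-viable cells were counted by trypan blue exclusion, and IC50 was read from the survival-versus-concentration curve.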

| SMILES | Activity [1] [%] | Activity [2] [%] | Activity [3] [%] | Activity [4] [%] | IC50 [5] [µg/mL] |
| --- | --- | --- | --- | --- | --- |
| N#CC1=C(N)N(c2ccc(S(N)(=O)=O)cc2)C2=C(C(=O)CCC2)C1/C=C/c1ccccc1 (stereo not given) | 45 | 40 | 10 | 2 | > 100 |
| Cc1ccc(C2C(C#N)=C(N)N(c3ccc(S(N)(=O)=O)cc3)C3=C2C(=O)CCC3)cc1 (stereo not given) | 100 | 50 | 30 | 30 | 50 (≈ 115 µM) |
| N#CC1=C(N)N(c2ccc(S(N)(=O)=O)cc2)C2=C(C(=O)CCC2)C1c1ccc(O)cc1 (stereo not given) | 100 | 100 | 95 | 90 | 3 (≈ 6.87 µM) |
| COc1ccccc1C1C(C#N)=C(N)N(c2ccc(S(N)(=O)=O)cc2)C2=C1C(=O)CCC2 (stereo not given) | 0 | 0 | 0 | 0 | > 100 |
| N#CC1=C(N)N(c2ccc(S(N)(=O)=O)cc2)C2=C(C(=O)CCC2)C1c1ccccc1 (stereo not given) | 40 | 40 | 30 | 10 | > 100 |
| Cc1ccc(C2C(C#N)=C(N)N(c3ccc(S(N)(=O)=O)cc3)C3=C2C(=O)CCC3)o1 (stereo not given) | 45 | 40 | 10 | 2 | > 100 |
| N#CC1=C(N)N(c2ccc(S(N)(=O)=O)cc2)C2=C(C(=O)CCC2)C1c1cccs1 (stereo not given) | 100 | 88 | 80 | 70 | 5 (≈ 11.7 µM) |
| COc1ccc(C2C(C#N)=C(N)N(c3ccc(S(N)(=O)=O)cc3)C3=C2C(=O)CCC3)c2ccccc12 (stereo not given) | 90 | 30 | 10 | 10 | 70 (≈ 140 µM) |
| N#CC1=C(N)N(c2ccc(S(N)(=O)=O)cc2)C2=C(C(=O)CCC2)C1c1ccco1 (stereo not given) | 10 | 5 | 0 | 0 | > 100 |
| COc1ccc(C2C(C#N)=C(N)N(c3ccc(S(N)(=O)=O)cc3)C3=C2C(=O)CCC3)cc1 (stereo not given) | 100 | 90 | 50 | 30 | 25 (≈ 55.5 µM) |
| N#CC1=C(N)N(c2ccc(S(N)(=O)=O)cc2)C2=C(C(=O)CCC2)C1c1ccc([N+](=O)[O-])cc1 (stereo not given) | 100 | 95 | 80 | 85 | 2.5 (≈ 5.37 µM) |
| COc1cc(OC)c(C2C(C#N)=C(N)N(c3ccc(S(N)(=O)=O)cc3)C3=C2C(=O)CCC3)cc1OC (stereo not given) | 100 | 100 | 72 | 40 | 12 (≈ 23.5 µM) |
| CCOc1cc(C2C(C#N)=C(N)N(c3ccc(S(N)(=O)=O)cc3)C3=C2C(=O)CCC3)ccc1OC (stereo not given) | 100 | 70 | 60 | 50 | 10 (≈ 20.2 µM) |
| COc1cc(C2C(C#N)=C(N)N(c3ccc(S(N)(=O)=O)cc3)C3=C2C(=O)CCC3)ccc1O (stereo not given) | 100 | 90 | 50 | 0 | 25 (≈ 53.6 µM) |
| N#CC1=C(N)N(c2ccc(S(N)(=O)=O)cc2)C2=C(C(=O)CCC2)C1c1cccc([N+](=O)[O-])c1 (stereo not given) | 71 | 73 | 50 | 42 | 25 (≈ 53.7 µM) |
| N#CC1=C(N)N(c2ccc(S(N)(=O)=O)cc2)C2=C(C(=O)CCC2)C1c1c(O)ccc2ccccc12 (stereo not given) | 15 | 5 | 0 | 0 | > 100 |
| COc1ccc2ccccc2c1C1C(C#N)=C(N)N(c2ccc(S(N)(=O)=O)cc2)C2=C1C(=O)CCC2 (stereo not given) | 80 | 70 | 62 | 40 | 12.5 (≈ 25 µM) |
| N#CC1=C(N)N(c2ccc(S(N)(=O)=O)cc2)C2=C(C(=O)CCC2)C1c1ccc(Cl)cc1Cl (stereo not given) | 95 | 65 | 50 | 40 | 25 (≈ 51.1 µM) |
| COc1cccc2c1C(=O)c1c(O)c3c(c(O)c1C2=O)C[C@@](O)(C(=O)CO)C[C@@H]3O[C@H]1C[C@H](N)[C@H](O)[C@H](C)O1 [DOXORUBICIN] | 100 | 60 | 39 | 20 | 37.5 (≈ 69 µM) |
